For one assay, the system named is MDA-MB-231. Description: Cytotoxicity against human MDA-MB-231 cells by MTT assay. Format: functional, cell-based. For orientation: Formazan colour is commonly taken as a measure of viable cells.
The next assay relates to HepG2. Description: Cytotoxicity against human HepG2 cells by MTT assay. Format: functional, cell-based.
Assay [1] is described as follows: Cytotoxicity against human SKOV3 cells by MTT assay. The assay is classed as functional, cell-based. Conditions: SK-OV-3.
For assay [2], the system named is Candida albicans. Description: Antifungal activity against Candida albicans MTCC 3017 after 24 hrs by well diffusion assay. The assay is classed as functional. Conditions: MTCC 3017, 24 h. The essentials:
(§1)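 Well diffusion screen against Candida and related fungal strains. Read-out is MIC in µg/mL, with miconazole as the reference drug.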
Background: A growth-free zone around the sample is the usual read-out of agar diffusion tests.

Assay [3] relates to Staphylococcus aureus. The experiment in a line: Antibacterial activity against Staphylococcus aureus MLS-16 MTCC 2940 after 24 hrs by well diffusion assay. Conditions: MLS-16 MTCC 2940, 24 h. The assay is classed as functional.
Assay [4] relates to Micrococcus luteus. Description: Antibiofilm activity against Micrococcus luteus MTCC 2470 after 24 hrs by crystal violet staining based method. The assay is classed as functional, organism-based. The conditions noted are these: MTCC 2470, 24 h. The essentials:
(§2)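 Biofilm inhibition was tested on the four Gram-positive strains, using crystal violet staining.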

The subject of assay [5] is Micrococcus luteus. Description: Bactericidal activity against Micrococcus luteus MTCC 2470 after 24 hrs. The assay is classed as functional. Conditions: MTCC 2470, 24 h. The essentials: (§3)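 Minimum bactericidal concentration was determined on four Gram-positive strains, for the compounds active in the preliminary antibacterial screen.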
Assay [6] relates to Micrococcus luteus. The experiment in a line: Antibacterial activity against Micrococcus luteus MTCC 2470 after 24 hrs by well diffusion assay. The assay is classed as functional. Conditions: MTCC 2470, 24 h.
The test system of assay [7] is Bacillus subtilis. The experiment in a line: Antibacterial activity against Bacillus subtilis MTCC 121 after 24 hrs by well diffusion assay. The assay is classed as functional. The conditions noted are these: MTCC 121, 24 h.
For a further assay, the system named is Raoultella planticola. The experiment in a line: Antibacterial activity against Klebsiella planticola MTCC 530 after 24 hrs by well diffusion assay. The conditions noted are these: MTCC 530, 24 h. The assay is classed as functional.
Assay [8] concerns Staphylococcus aureus. Description: Bactericidal activity against Staphylococcus aureus MLS-16 MTCC 2940 after 24 hrs. Conditions: MLS-16 MTCC 2940, 24 h. Format: functional. In short, it runs like this:
as §3

The subject of assay [9] is Staphylococcus aureus. Description: Bactericidal activity against Staphylococcus aureus MTCC 96 after 24 hrs. Format: functional. The conditions noted are these: MTCC 96, 24 h. In short, it runs like this: as §3
The test system of assay [10] is Bacillus subtilis. The experiment in a line: Bactericidal activity against Bacillus subtilis MTCC 121 after 24 hrs by well diffusion assay. Format: functional. Conditions: MTCC 121, 24 h. The essentials:
as §3

Assay [11] has as its system Staphylococcus aureus. Description: Antibacterial activity against Staphylococcus aureus MTCC 96 after 24 hrs by well diffusion assay. The assay is classed as functional. Conditions: MTCC 96, 24 h.
A further assay deals with Pseudomonas aeruginosa. Description: Antibacterial activity against Pseudomonas aeruginosa MTCC 2453 after 24 hrs by well diffusion assay. The conditions noted are these: MTCC 2453, 24 h. Format: functional.
The subject of assay [12] is Bacillus subtilis. Description: Antibiofilm activity against Bacillus subtilis MTCC 121 after 24 hrs by well diffusion assay by crystal violet staining based method. The conditions noted are these: MTCC 121, 24 h. The assay is classed as functional, organism-based. The essentials:
as §2

In a further assay the test system is Escherichia coli. Description: Antibacterial activity against Escherichia coli MTCC 739 after 24 hrs by well diffusion assay. The assay is classed as functional. The conditions noted are these: MTCC 739, 24 h.
The test system of the next assay is Pichia sporocuriosa. Description: Antifungal activity against Issatchenkia hanoiensis MTCC 4755 after 24 hrs by well diffusion assay. Conditions: MTCC 4755, 24 h. The assay is classed as functional. In short, it runs like this: as §1
The subject of assay [13] is Candida parapsilosis. The experiment in a line: Inhibition of ergosterol biosynthesis in Candida parapsilosis MTCC 1744 assessed as mean ergosterol content at 2 ug/ml after 20 hrs by spectrophotometric analysis (Rvb=1.62 +/- 0.08 ug/ml). Format: functional.
Assay [14] deals with Candida parapsilosis. The experiment in a line: Inhibition of ergosterol biosynthesis in Candida parapsilosis MTCC 1744 assessed as mean ergosterol content at 4 ug/ml after 20 hrs by spectrophotometric analysis (Rvb=1.62 +/- 0.08 ug/ml). Format: functional.
Another assay deals with [Candida] aaseri. The experiment in a line: Antifungal activity against Candida aaseri MTCC 1962 after 24 hrs by well diffusion assay. Format: functional. The conditions noted are these: Yamadazyma aaseri, MTCC 1962, 24 h. In short, it runs like this: as §1
Assay [15] relates to Candida albicans. Description: Antifungal activity against Candida albicans MTCC 4748 after 24 hrs by well diffusion assay. The assay is classed as functional. The conditions noted are these: MTCC 4748, 24 h. In short, it runs like this:
as §1

The subject of assay [16] is Candida albicans. The experiment in a line: Antifungal activity against Candida albicans MTCC 854 after 24 hrs by well diffusion assay. The assay is classed as functional. The conditions noted are these: MTCC 854, 24 h. The essentials: as §1
Assay [17] deals with Candida albicans. Description: Antifungal activity against Candida albicans MTCC 227 after 24 hrs by well diffusion assay. Format: functional. The conditions noted are these: MTCC 227, 24 h. The essentials: as §1
Assay [18] deals with Candida albicans. Description: Antifungal activity against Candida albicans MTCC 3958 after 24 hrs by well diffusion assay. Format: functional. Conditions: MTCC 3958, 24 h. The essentials: as §1
The subject of another assay is Nakaseomyces glabratus. The experiment in a line: Antifungal activity against Candida glabrata MTCC 3019 after 24 hrs by well diffusion assay. The assay is classed as functional. Conditions: MTCC 3019, 24 h. The essentials: as §1
The test system of assay [19] is Candida albicans. The experiment in a line: Antifungal activity against Candida albicans MTCC 7315 after 24 hrs by well diffusion assay. Format: functional. The conditions noted are these: MTCC 7315, 24 h. In short, it runs like this:
as §1

Assay [20] has as its system Candida parapsilosis. The experiment in a line: Inhibition of ergosterol biosynthesis in Candida parapsilosis MTCC 1744 assessed as mean ergosterol content at 16 ug/ml after 20 hrs by spectrophotometric analysis (Rvb=1.62 +/- 0.08 ug/ml). The assay is classed as functional.
Assay [21] relates to Candida parapsilosis. The experiment in a line: Antifungal activity against Candida parapsilosis MTCC 1744 after 24 hrs by well diffusion assay. The conditions noted are these: Lodderomyces parapsilosis, MTCC 1744, 24 h. The assay is classed as functional. In short, it runs like this: as §1
The next assay concerns Pichia kudriavzevii. Description: Antifungal activity against Pichia kudriavzevii MTCC 3020 after 24 hrs by well diffusion assay. Format: functional. Conditions: MTCC 3020, 24 h. In short, it runs like this: as §1
In assay [22] the test system is Candida albicans. Description: Antifungal activity against Candida albicans MTCC 1637 after 24 hrs by well diffusion assay. Conditions: MTCC 1637, 24 h. Format: functional. In short, it runs like this: as §1
For assay [23], the system named is Candida parapsilosis. The experiment in a line: Inhibition of ergosterol biosynthesis in Candida parapsilosis MTCC 1744 assessed as mean ergosterol content at 8 ug/ml after 20 hrs by spectrophotometric analysis (Rvb=1.62 +/- 0.08 ug/ml). The assay is classed as functional.
For assay [24], the system named is Candida albicans. Description: Antifungal activity against Candida albicans MTCC 3018 after 24 hrs by well diffusion assay. Conditions: MTCC 3018, 24 h. The assay is classed as functional. In short, it runs like this: as §1
For assay [25], the system named is Candida albicans. Description: Antifungal activity against Candida albicans MTCC 183 after 24 hrs by well diffusion assay. Format: functional. Conditions: MTCC 183, 24 h. The essentials:
as §1

A short description of assay [26]: Cytotoxicity against human DU145 cells by MTT assay. The assay is classed as functional, cell-based. Conditions: DU-145.

The structures appear in SMILES notation. Values after ≈ are worked out from the molar mass of the structure shown. Where only a bound is given, the exact number is not on record here.

By IC50 is commonly meant the concentration needed to halve the response being measured. What is called MIC is the smallest concentration in the dilution series that meets the test's criterion for growth inhibition. Read a high MIC as a less susceptible organism. For orientation: MBC means the smallest concentration meeting the test's criterion for killing. A high value points to less potent killing. In general, MFC refers to the smallest concentration meeting the test's criterion for killing the fungus. A low value points to more potent killing.

For `COc1cccc2c1C(=O)c1c(O)c3c(c(O)c1C2=O)C[C@@](O)(C(=O)CO)C[C@@H]3O[C@H]1C[C@H](N)[C@H](O)[C@H](C)O1` [DOXORUBICIN], the results for the IC50 (in the assay on MDA-MB-231; in the assay on HepG2; in assay [1]) were 0.7 µM, 0.8 µM and 0.8 µM, respectively.
Regarding `O=C(O)c1cn(C2CC2)c2cc(N3CCNCC3)c(F)cc2c1=O` [CIPROFLOXACIN], the minimal inhibitory concentration (MIC) was greater than 125 µg/mL against Candida albicans [2]; 0.9 µg/mL (≈ 2.72 µM) against Staphylococcus aureus [3]; 0.9 µg/mL (≈ 2.72 µM) in the assay on Micrococcus luteus [6]; 0.9 µg/mL (≈ 2.72 µM) in the assay on Bacillus subtilis [7]; 0.9 µg/mL (≈ 2.72 µM) with Raoultella planticola; 0.9 µg/mL (≈ 2.72 µM) against Staphylococcus aureus [11]. The MIC with Pseudomonas aeruginosa and with Escherichia coli was 0.9 µg/mL (≈ 2.72 µM) in each case. For the same molecule, the IC50 in the assay with Micrococcus luteus [4] and in the assay on Bacillus subtilis [12] was 0.5 µM in each case. The MBC in the assay on Micrococcus luteus [5] was 0.9 µg/mL (≈ 2.72 µM); in the assay on Staphylococcus aureus [8], 1.9 µg/mL (≈ 5.73 µM); in the assay with Staphylococcus aureus [9], 1.9 µg/mL (≈ 5.73 µM); in the assay on Bacillus subtilis [10], 1.9 µg/mL (≈ 5.73 µM).
Regarding `Clc1ccc(COC(Cn2ccnc2)c2ccc(Cl)cc2Cl)c(Cl)c1` (stereo not given) [MICONAZOLE], the MIC is 7.8 µg/mL (≈ 18.7 µM) against Candida albicans [2]; 7.8 µg/mL (≈ 18.7 µM) with Pichia sporocuriosa; greater than 125 µg/mL against Staphylococcus aureus [3]; 7.8 µg/mL (≈ 18.7 µM) in [Candida] aaseri; greater than 125 µg/mL in the assay with Micrococcus luteus [6]; greater than 125 µg/mL against Bacillus subtilis [7]. In addition, the MIC with Raoultella planticola was greater than 125 µg/mL; in the assay with Candida albicans [15], 7.8 µg/mL (≈ 18.7 µM); against Candida albicans [16] it was 7.8 µg/mL (≈ 18.7 µM); in the assay with Candida albicans [17] it was 7.8 µg/mL (≈ 18.7 µM); in the assay on Candida albicans [18] it was 7.8 µg/mL (≈ 18.7 µM); in the assay on Nakaseomyces glabratus, 7.8 µg/mL (≈ 18.7 µM). The MIC with Candida albicans [19] was 7.8 µg/mL (≈ 18.7 µM); against Candida parapsilosis [21], 7.8 µg/mL (≈ 18.7 µM); in the assay with Pichia kudriavzevii, 7.8 µg/mL (≈ 18.7 µM); with Candida albicans [22] it was 7.8 µg/mL (≈ 18.7 µM); with Staphylococcus aureus [11] it was greater than 125 µg/mL; against Candida albicans [24] it was 7.8 µg/mL (≈ 18.7 µM). The results for the MIC in the assay on Candida albicans [25], in the assay on Pseudomonas aeruginosa and in the assay on Escherichia coli were 7.8 µg/mL (≈ 18.7 µM), greater than 125 µg/mL and greater than 125 µg/mL, respectively. For the same molecule, the minimal fungicidal concentration (MFC) in the assay on Pichia sporocuriosa turned out to be 7.8 µg/mL (≈ 18.7 µM); in assay [Candida] aaseri it was 15.6 µg/mL (≈ 37.5 µM); against Candida albicans [15], 7.8 µg/mL (≈ 18.7 µM); in the assay on Candida albicans [16] it was 7.8 µg/mL (≈ 18.7 µM); against Candida albicans [17], 15.6 µg/mL (≈ 37.5 µM); in the assay with Candida albicans [18], 7.8 µg/mL (≈ 18.7 µM). Moreover, the minimum fungicidal concentration (MFC) is 7.8 µg/mL (≈ 18.7 µM) in the assay with Nakaseomyces glabratus; 15.6 µg/mL (≈ 37.5 µM) in the assay on Candida albicans [19]; 7.8 µg/mL (≈ 18.7 µM) with Candida parapsilosis [21]; 7.8 µg/mL (≈ 18.7 µM) in the assay with Pichia kudriavzevii; 15.6 µg/mL (≈ 37.5 µM) against Candida albicans [22]; 7.8 µg/mL (≈ 18.7 µM) with Candida albicans [24]. Also, in the assay with Candida albicans [25], the MFC is 7.8 µg/mL (≈ 18.7 µM). In addition, the Activity in the assay with Candida parapsilosis [13] worked out at 1.28 µg/mL; in the assay on Candida parapsilosis [14], 0.54 µg/mL; with Candida parapsilosis [20], 0.09 µg/mL; with Candida parapsilosis [23] it was 0.24 µg/mL.
For the molecule `CCCCCCCCC(CCCCCCCCC(=O)OC)SCC(=O)N[C@@H](CC(C)C)C(=O)OC` (stereo not given in full), the MIC against Candida albicans [2], with Staphylococcus aureus [3], against Micrococcus luteus [6], in the assay with Bacillus subtilis [7], against Raoultella planticola and in the assay on Staphylococcus aureus [11] was greater than 125 µg/mL each time. Further, the minimum inhibitory concentration (MIC) in the assay with Pseudomonas aeruginosa and against Escherichia coli was greater than 125 µg/mL each time. The IC50 in the assay on MDA-MB-231 stood at 152 µM; in assay [26], 215 µM.

The values are drawn from ChEMBL document CHEMBL3745670, “Synthesis and biological evaluation of novel lipoamino acid derivatives” (Bioorg Med Chem Lett, 2016).
